17 compounds from ChEMBL document CHEMBL1156851, “Practical and efficient synthesis of pyrano[3,2-c]pyridone, pyrano[4,3-b]pyran and their hybrids with nucleoside as potential antiviral and antileishmanial agents” (Bioorg Med Chem Lett, 2010) can be followed below.

A short description of data set [1]: Cytotoxicity against HEL cells assessed as reduction of cell growth. Type of data set: cell-based. As to conditions: human.
Data set [2] relates to Human betaherpesvirus 5. In words: Antiviral activity against Cytomegalovirus Davis infected in HEL cells assessed as reduction of viral plaque formation. Format: functional, organism-based. As to conditions: Human betaherpesvirus 5, Davis.
The nature of data set [3]: Cytotoxicity against HEL cells assessed as microscopically detectable alteration of cell morphology. As to conditions: human. Type of data set: cell-based. The procedure, abridged: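 Cells are examined under the microscope after exposure. MCC is the minimum concentration that causes a microscopically detectable change in cell morphology.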
Data set [4] deals with Human alphaherpesvirus 3. In words: Antiviral activity against thymidine kinase expressing Varicella Zoster Virus OKA infected in HEL cells assessed as reduction of viral plaque formation. The note with it: Human alphaherpesvirus 3, OKA. Type of data set: functional, organism-based.
In data set [5] the test system is Human alphaherpesvirus 3. In words: Antiviral activity against thymidine kinase deficient Varicella zoster virus 07/1 infected in HEL cells assessed as reduction of viral plaque formation. Format: functional, organism-based. As to conditions: Human alphaherpesvirus 3, 07/1, HEL.
For data set [6], the system named is Leishmania donovani. In words: Antileishmanial activity against Leishmania donovani promastigotes. Type of data set: functional, organism-based.
Data set [7] concerns Human betaherpesvirus 5. Nature of the data set: Antiviral activity against Cytomegalovirus AD169 infected in HEL cells assessed as reduction of viral plaque formation. The note with it: Human betaherpesvirus 5, AD169, HEL. Format: functional, organism-based.

SMILES strings stand for the structures. Where only a bound is given, the exact number is not on record here.

Usually CC50 stands for the concentration giving 50% cytotoxicity. A word on the EC50: it is the concentration giving half of the maximal effect. Take `Nc1ccn(C[C@@H](CO)OCP(=O)(O)O)c(=O)n1` [CIDOFOVIR]: in data set [1], the cytotoxic concentration (CC50) was found to be 175 µM. Further, in data set [2], the EC50 is 0.9 µM. Further, the MCC in data set [3] is over 1270 µM.

For the compound `Nc1nc2c(ncn2COCCO)c(=O)[nH]1` [ACYCLOVIR], the CC50 in data set [1] came out at 1780 µM. In data set [4], the EC50 came to 0.84 µM. Besides, the MCC in data set [3] is over 1780 µM.

The term IC50 denotes the concentration needed to halve the response being measured. Lower therefore signals higher potency. As to `Cc1cc2c(c(=O)o1)C(c1cn([C@H]3C[C@H](O)[C@@H](CO)O3)c(=O)[nH]c1=O)C(C#N)=C(N)O2` (stereo not given in full), the cytotoxic concentration (CC50) in data set [1] stood at 3.3 µM. Moreover, the EC50 in data set [5] stood at 5.3 µM; in data set [7] it was 54.7 µM; in data set [4] it was 1.8 µM; in data set [2], 54.7 µM. For the same compound, in data set [6], the IC50 was over 200 µM. Further, the MCC in data set [3] is over 100 µM.

With `Cc1cc2c(c(=O)n1C)C(c1cn([C@H]3C[C@H](O)[C@@H](CO)O3)c(=O)[nH]c1=O)C(C#N)=C(N)O2` (stereo not given in full), in data set [1], the cytotoxic concentration (CC50) was over 100 µM. For the same compound, the EC50 was over 100 µM in data set [5], over 100 µM in data set [7], 74.6 µM in data set [4] and over 100 µM in data set [2]. In data set [6], this compound displayed an IC50 of over 200 µM. In addition, the MCC in data set [3] is over 100 µM.

In the case of `CCn1c(C)cc2c(c1=O)C(c1cn([C@H]3C[C@H](O)[C@@H](CO)O3)c(=O)[nH]c1=O)C(C#N)=C(N)O2` (stereo not given in full), the CC50 in data set [1] is over 100 µM. The EC50 in data set [5] is over 100 µM; in data set [7], over 100 µM; in data set [4], 71.2 µM; in data set [2] it was over 100 µM. Also, the IC50 in data set [6] is over 200 µM. The MCC in data set [3] is over 100 µM.

In the case of `CC(=O)OC[C@H]1O[C@@H](n2cc(C3C(C#N)=C(N)Oc4cc(C)n(C)c(=O)c43)c(=O)[nH]c2=O)C[C@@H]1OC(C)=O` (stereo not given in full), the 50% cytotoxic concentration (CC50) in data set [1] is over 100 µM. Besides, the EC50 in data set [5], in data set [7], in data set [4] and in data set [2] was over 100 µM throughout. This compound gave a concentration for half-maximal inhibition (IC50) in data set [6] of over 200 µM. The MCC in data set [3] was over 100 µM.

Regarding `CC(=O)OC[C@H]1O[C@@H](n2cc(C3C(C#N)=C(N)Oc4cc(C)[nH]c(=O)c43)c(=O)[nH]c2=O)C[C@@H]1OC(C)=O` (stereo not given in full), the CC50 in data set [1] is over 100 µM. Further, the half-maximal effective concentration (EC50) in data set [5] is over 100 µM; in data set [7] it was over 100 µM; in data set [4], 100 µM; in data set [2], over 100 µM. Further, the IC50 in data set [6] came to 140 µM. Besides, the MCC in data set [3] is over 100 µM.

As to `Cc1cc(O)c(C(c2cn([C@H]3C[C@H](O)[C@@H](CO)O3)c(=O)[nH]c2=O)c2c(O)cc(C)n(C)c2=O)c(=O)n1C`, in data set [1], the CC50 is 7.7 µM. The EC50 in data set [5] was 16.7 µM; in data set [7], 54.7 µM; in data set [4], 2.2 µM; in data set [2] it was over 100 µM. In data set [6], this compound had an IC50 of over 200 µM. Also, the MCC in data set [3] was over 100 µM.

In the case of `CCn1c(C)cc2c(c1=O)C(c1cn([C@H]3C[C@H](OC(C)=O)[C@@H](COC(C)=O)O3)c(=O)[nH]c1=O)C(C#N)=C(N)O2` (stereo not given in full), in data set [1], the CC50 was over 100 µM. In addition, the EC50 in data set [5], in data set [7], in data set [4] and in data set [2] was over 100 µM in each case. This compound also registered an IC50 in data set [6] of over 200 µM. Further, in data set [3], the MCC is over 100 µM.

Take `Cc1cc(O)c(C(c2cn([C@H]3C[C@H](O)[C@@H](CO)O3)c(=O)[nH]c2=O)c2c(O)cc(C)[nH]c2=O)c(=O)[nH]1`: the CC50 in data set [1] is 2.1 µM. Besides, the EC50 in data set [5] is 1.66 µM; in data set [7] it was 44.7 µM; in data set [4], 0.32 µM; in data set [2], over 100 µM. In data set [6], this compound came in with an IC50 of 43.5 µM. In addition, the MCC in data set [3] was over 100 µM.

As to `N=C(N)c1ccc(OCCCCCOc2ccc(C(=N)N)cc2)cc1` [PENTAMIDINE], in data set [6], the IC50 was found to be 6.5 µM.

Take `CC(=O)OC[C@H]1O[C@@H](n2cc(C(c3c(O)cc(C)n(C)c3=O)c3c(O)cc(C)n(C)c3=O)c(=O)[nH]c2=O)C[C@@H]1OC(C)=O`: the cytotoxic concentration (CC50) in data set [1] is 20 µM. Moreover, the concentration for a half-maximal effect (EC50) in data set [5] is over 100 µM; in data set [7], over 100 µM; in data set [4] it was 47.8 µM; in data set [2], over 100 µM. In addition, the IC50 in data set [6] was over 200 µM. The MCC in data set [3] is over 100 µM.

As for `Cc1cc2c(c(=O)[nH]1)C(c1cn([C@H]3C[C@H](O)[C@@H](CO)O3)c(=O)[nH]c1=O)C(C#N)=C(N)O2` (stereo not given in full), in data set [1], the CC50 is over 100 µM. Further, the EC50 in data set [5] is over 100 µM; in data set [7], over 100 µM; in data set [4], 55.7 µM; in data set [2] it was over 100 µM. Further, in data set [6], half-maximal inhibition (IC50) required 10.6 µM. The MCC in data set [3] was over 100 µM.

On to `CC(=O)OC[C@H]1O[C@@H](n2cc(C(c3c(O)cc(C)oc3=O)c3c(O)cc(C)oc3=O)c(=O)[nH]c2=O)C[C@@H]1OC(C)=O`, for which the half-maximal cytotoxic concentration (CC50) in data set [1] is 3.8 µM. In addition, the EC50 in data set [5] is 48.6 µM; in data set [7], over 100 µM; in data set [4], 40.2 µM; in data set [2], over 100 µM. This compound also yielded a half-inhibitory concentration (IC50) in data set [6] of over 200 µM. Also, the MCC in data set [3] was over 100 µM.

Turning to `CC(=O)OC[C@H]1O[C@@H](n2cc(C(c3c(O)cc(C)[nH]c3=O)c3c(O)cc(C)[nH]c3=O)c(=O)[nH]c2=O)C[C@@H]1OC(C)=O`, the CC50 in data set [1] was found to be 36.9 µM. In addition, the EC50 in data set [5], in data set [7], in data set [4] and in data set [2] was over 100 µM in each case. Further, the IC50 in data set [6] was over 200 µM. Besides, the MCC in data set [3] was over 100 µM.

Consider `Cc1cc(O)c(C(c2cn([C@H]3C[C@H](O)[C@@H](CO)O3)c(=O)[nH]c2=O)c2c(O)cc(C)oc2=O)c(=O)o1`, for which the cytotoxic concentration (CC50) in data set [1] came to 1.8 µM. The EC50 in data set [5] was 2.62 µM; in data set [7], 20 µM; in data set [4], 0.6 µM; in data set [2], 20 µM. This compound registered an IC50 in data set [6] of over 200 µM. In addition, in data set [3], the MCC is over 100 µM.

As to `CC(=O)OC[C@H]1O[C@@H](n2cc(C3C(C#N)=C(N)Oc4cc(C)oc(=O)c43)c(=O)[nH]c2=O)C[C@@H]1OC(C)=O` (stereo not given in full), the CC50 in data set [1] is 8.9 µM. The 50% effective concentration (EC50) in data set [5] was over 100 µM; in data set [7], over 100 µM; in data set [4], 48.1 µM; in data set [2], over 100 µM. In data set [6], this compound registered an IC50 of over 200 µM. For the same compound, in data set [3], the MCC was over 100 µM.
